An excerpt weighted towards active compounds, which were near 4.1% of everything screened.
Dynein transport: blocks dynein driven cargo transport along microtubules; 3617.4 mouse cells, GR-EGFP nuclear translocation imaging; test concentration mostly 20 µM; stimulated with dexamethasone, 1 µM; stronger effect = lower value; z-score, hits read low; actives 0.47% (n = 220,000);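 active = plate z-score of nuclear minus cytoplasmic receptor signal below a set negative limit, without overly bright fluorescence or cell loss, cut at about -3.5 in these data, passing the limit was not always enough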;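 note: z-score of nuclear minus cytoplasmic ring GR-EGFP intensity difference per well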
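medium = tetracycline-free induction medium containing charcoal-stripped FBS | also added = 1.0 µM final dexamethasone stimulus | schedule = 48 h induction, 1 h compound, 30 min dex at 37 °C | technique = fixed, Hoechst-stained cells imaged at 10x for EGFP | measure = GR-EGFP nuclear translocation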
Autophagy HCS: alters autophagy in cells; actives 0.98% (n = 190,000); AID 463193; calls only at 10 µM (by protocol); MEF GFP-LC3 puncta imaging; test concentration mostly 10 µM;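 active = percentage of spot-positive cells more than 3 SD above its plate mean, without a fluorescence outlier flag or 80% toxicity; inconclusive = no clear call, values can overlap the other calls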;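 note: spot-positive cell cutoff set from DMSO-treated cells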
Cl transport mod: modulates chloride dependent transport by human KCC2. AID 1456. B-score of Tl+ flux slope (higher = more flux/activation; lower = inhibition) at 10 µM. actives 2.2% (n = 190,000). KCC2 cells, thallium flux FluoZin-2 fluorescence;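 active = thallium flux slope and its plate-corrected score both differing from the plate sample mean at a set confidence after two filtering rounds, in either direction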;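 note: slope of fluorescence scaled to starting intensity during 10 to 20 s after thallium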
ROMK primary: modulates human ROMK potassium channel activity; P48048; actives 2% (n = 130,000); B-score at 10 µM; Tet-inducible ROMK, thallium flux fluorescence; actives lie on both sides;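 active = signal ratio slope over the read window, or its plate-corrected B-score, at least 3 SD from the plate mean, either direction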;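 note: B-score of the F/F0 ratio slope over 7 to 12 s after thallium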
Target sequence (P48048 whole entry, looked up): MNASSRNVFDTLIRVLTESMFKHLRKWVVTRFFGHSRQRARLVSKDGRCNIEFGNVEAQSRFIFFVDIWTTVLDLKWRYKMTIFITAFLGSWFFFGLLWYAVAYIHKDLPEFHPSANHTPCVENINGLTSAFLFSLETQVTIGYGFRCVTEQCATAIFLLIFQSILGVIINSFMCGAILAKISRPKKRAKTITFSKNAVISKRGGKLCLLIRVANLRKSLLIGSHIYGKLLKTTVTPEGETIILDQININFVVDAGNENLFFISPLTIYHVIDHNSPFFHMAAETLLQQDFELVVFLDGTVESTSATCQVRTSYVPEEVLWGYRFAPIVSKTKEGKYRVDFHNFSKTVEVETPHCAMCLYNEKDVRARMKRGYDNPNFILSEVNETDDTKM
DTT redox prof: compounds producing H2O2 with reducing agent – biochemical, NIH compound library profiling, artefact control for MLSCN library redox annotation, primary screen. DTT-dependent redox cycling H2O2, phenol red/HRP absorbance; 100% = 100 µM peroxide control, 0% = buffer. activation, % at 10 µM. actives 0.03% (n = 200,000). AID 878;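 active = activation of at least 50% relative to the plate's high and low controls in the primary single-dose screen; inactive = activation below 50%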;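 note: compound incubated with DTT at 0.8 mM final as the reducing agent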
KCC2 sec1: KCC2 (human) modulation, secondary assay. shares compounds with Cl transport mod. HEK293-KCC2, thallium flux, FluoZin2 fluorescence; stronger effect = higher value. normalised thallium flux (F/F0 slope) at 10 µM. actives 15% (n = 3,700);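 active = thallium flux slope above the same plate's solvent-only control mean plus 3 SD; inconclusive = the two replicate wells disagree; inactive = no significant difference from solvent-only control wells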
KCC2 bumet counter: thallium flux despite bumetanide block in KCC2 cells, secondary assay 3 | HEK293-KCC2 + bumetanide/ouabain, thallium flux FluoZin2; stronger effect = higher value | normalized thallium flux at 10 µM | actives 49% (n = 3,700) | shares compounds with Cl transport mod;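 active = thallium entry rate above the same plate's blocked-transporter control wells by more than 3 SD; inconclusive = the two repeat wells disagree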;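 note: raw slope of fluorescence over initial fluorescence between 10 and 20 s after thallium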
KCC2 sec2: confirmation of human KCC2 transport modulators | shares compounds with Cl transport mod | HEK293-KCC2, thallium flux FluoZin2 fluorescence; actives lie on both sides; F/F0 rise rate, 10–20 s post-thallium | normalized thallium flux at 10 µM | actives 23% (n = 3,700) | AID 1715;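 active = thallium flux slope more than 3 SD above or below the plate's solvent-only control mean, mostly below; inconclusive = the two repeat wells disagreed; inactive = no significant shift from solvent-only controls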;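 note: raw slope with 0.1% DMSO as baseline and bumetanide as block control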
HEK293 Tl flux: counter-screen for KCC2 modulators: effect in parental HEK293 cells | actives 46% (n = 3,700) | thallium flux FluoZin2, ouabain; baseline-ratio fluorescence slope, 10–20 s after thallium | thallium flux rate (normalised fluorescence) at 10 µM | shares compounds with Cl transport mod | AID 1716;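 active = thallium flux rate significantly above the same plate's solvent-only control wells, beyond their mean plus 3 SD; inconclusive = the two replicate wells gave conflicting results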
KCC2 ouabain: modulates human KCC2 on retest with ouabain; shares compounds with Cl transport mod; raw Tl+ flux slope (below DMSO = inhibition, above = activation) at 10 µM; actives 48% (n = 3,700); AID 1717; HEK293-KCC2, thallium flux FluoZin2 fluorescence; bidirectional: low = inhibitor, high = activator;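 active = thallium flux slope beyond 3 SD from same-plate DMSO control mean in most replicates, usually higher, sometimes lower; inconclusive = repeat tests gave conflicting results; inactive = no significant difference from controls in most replicates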;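 note: slope of initial-normalized fluorescence between seconds 10 and 20 after thallium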
HEK counter2: counter-screen for KCC2 modulators: effect in parental HEK293 cells | thallium flux FluoZin-2 fluorescence slope | thallium flux slope at 10 µM | actives 33% (n = 3,700) | shares compounds with Cl transport mod;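 active = thallium flux slope above the same plate's solvent-control mean plus 3 SD in both duplicate wells; inconclusive = duplicate wells that disagreed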;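 note: run without ouabain in cells lacking the KCC2 cotransporter; slope of fluorescence scaled to its starting value between 10 and 20 s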
An asterisk follows results filed as active; i = inactive; ? = inconclusive; · = no result given.

SMILES	Dynein transport	Autophagy HCS	Cl transport mod	ROMK primary	DTT redox prof	KCC2 sec1	KCC2 bumet counter	KCC2 sec2	HEK293 Tl flux	KCC2 ouabain	HEK counter2
CCCCSc1nnc(-c2ccccc2)c2ccccc12	0.35	i	-0.24	·	1	·	·	·	·	·	·
O=C(CSc1nc2ccccc2[nH]1)Nc1ccccc1F	-0.54	i	-4.7*	-1.1	0	0.0072	0.0039	0.032	0.0074	0.019	0.01
CC1=CC(C)(C)n2c(O)c(N=NC(N)=S)c3c(C)ccc1c32	0.22	i	3.8*	·	1	0.011	0.012*	0.035	0.016*	0.023	?
CCC(Sc1nc(C)cc(=O)[nH]1)C(=O)Nc1sc2c(c1C#N)CCCC2 (stereo unspecified)	1.2	i	·	-0.6	-1	0.0061	0.0045	0.026*	0.0065	0.017	0.0098
CC(C)(C)c1ccc(C(=O)NC(=S)NCc2cccnc2)cc1	3.4	i	3.4	-1.3	0	·	·	·	·	·	·
CCOC(=O)Cc1csc(NC(=O)C(C)c2ccc([N+](=O)[O-])cc2)n1 (stereo unspecified)	1.2	i	-1.6	0.016	0	·	·	·	·	·	·
CCCCOc1ccc(/C=C/C(=O)OCC(=O)N2CC(=O)Nc3ccccc32)cc1OCC	1.5	i	-0.32	·	0	·	·	·	·	·	·
CC(C)Cn1c(N)c(-c2nc(C(C)C)c(C(=O)c3ccccc3F)s2)c(=O)n(C)c1=O	-0.65	i	-0.011	0.044	1	·	·	·	·	·	·
CN(C)C(CNC(=S)Nc1ccccc1Cl)c1cccnc1 (stereo unspecified)	1.2	i	1.6	·	0	·	·	·	·	·	·
CCOC(=O)C1=C(N)OC2=C(C(=O)CCC2)C1c1sccc1C (stereo unspecified)	-0.9	i	-6.4*	-0.069	-1	0.0059	0.0045	?	0.0062*	0.017	0.0088*
CC(=O)c1ccc(N(C(=O)Cn2nnc3ccccc32)C(C(=O)NC2CCCCC2)c2cn(C)nc2C)cc1 (stereo unspecified)	0.12	i	-0.6	·	0	·	·	·	·	·	·
O=C(CO/N=C/c1c(Cl)cccc1Cl)NNC(=O)c1ccc(Cl)cc1	-0.79	·	6.7*	-0.41	·	0.0097	0.013*	0.034	?	0.021	0.012
COCCN1C(=O)/C(=C/c2ccc(OCc3ccc(C(=O)O)cc3)c(OC)c2)SC1=Nc1ccccc1	0.12	i	-5.7*	-2.3	-1	0.0074	0.0051	0.022*	0.0066	0.013*	0.0094
COC(C[C@@H]1O[C@@H]1[C@@H](O)[C@@H](C)OCc1ccccc1)OC	-0.057	·	0.8	·	·	·	·	·	·	·	·
Cc1ccc(C(=O)N/C(=C/c2ccco2)C(=O)OCN2C(=O)c3ccccc3C2=O)cc1	-0.64	i	-0.4	-0.46	0	·	·	·	·	·	·
CCOc1ccc(/C=C2\SC(=S)N(C(C(=O)O)c3ccccc3)C2=O)cc1OC (stereo unspecified)	-0.45	·	-0.33	·	·	·	·	·	·	·	·
C[C@@H](NC(=O)c1coc(=O)c(Br)c1)c1ccccc1	-1.8	i	·	-0.74	0	·	·	·	·	·	·
Cc1ccsc1C(=O)Nc1nnc(-c2ccco2)o1	-0.33	i	·	·	0	0.013*	0.026*	0.032	0.015*	0.03*	0.011*
Cc1cc(NC(=O)Cn2cc([N+](=O)[O-])cn2)no1	-0.91	i	0.33	0.32	4	·	·	·	·	·	·
COc1ccccc1CNc1n[nH]c(NCc2ccccc2OC)n1	0.28	i	·	-0.027	2	?	0.005	0.03	0.0075	0.018	0.011
CCOC(=O)N=Nc1c(O)n(Cc2ccccc2)c2ccccc12	-0.23	i	6.9*	-0.68	5	0.0057	0.013*	0.034	0.012*	0.023	0.014*
COc1ccc(/C=C2\SC(=S)N(CC(=O)OCC(=O)Nc3cc(Cl)cc(Cl)c3)C2=O)cc1	0.066	·	-0.038	0.1	·	·	·	·	·	·	·
CCC(C)(C(=O)NC1CCCCC1)N(C(=O)CC1NC(=O)NC1=O)c1c(C)n(C)n(-c2ccccc2)c1=O (stereo unspecified)	-1.1	i	0.22	0.61	0	·	·	·	·	·	·
Cc1occc1-c1nnc(SCC(=O)N2CCOCC2)n1Cc1ccco1	1	i	6.4*	0.016	0	0.0092	0.0062	0.035	0.008	0.022	0.01
Cn1nnc(NC(=S)NC(=O)c2ccc(-c3ccc(Br)cc3)o2)n1	0.14	i	5.2*	0.19	5	0.014*	0.018*	0.032	0.017*	?	0.012
SMILES	Dynein transport	Autophagy HCS	Cl transport mod	ROMK primary	DTT redox prof	KCC2 sec1	KCC2 bumet counter	KCC2 sec2	HEK293 Tl flux	KCC2 ouabain	HEK counter2
CCc1ccc(-c2cn(C3CCCCC3)c(=S)[nH]2)cc1	-0.4	i	6*	0.83	0	0.019	0.05*	0.03	0.012*	0.023*	?
O=C1NC(N2CCOCC2)=N/C1=C/c1ccc2c(c1)OCO2	0.47	i	1.3	-0.31	0	·	·	·	·	·	·
Clc1cccc(-c2nnc(SC/C=C/c3ccccc3)n2Cc2ccco2)c1	-1.3	i	-3.3*	·	0	0.0052	?	0.03	0.0059*	0.015*	?
Cc1ccc(-n2nc(C)c(/C=N/n3c(C)n[nH]c3=S)c2Cl)cc1	0.2	i	2.2	1.1	-2	·	·	·	·	·	·
CCOCc1[nH]c(=S)[nH]c(=O)c1Cc1ccc(OCC(C)C)cc1	-1	i	22*	0.29	0	0.014*	0.061*	0.039	?	0.04*	?
CCOC(=O)Cc1csc(NC(=S)NC(=O)c2cc(OC)cc(OC)c2)n1	-1	i	26*	-0.26	0	0.015*	0.034*	0.03	0.023*	0.065*	0.012*
CC(C)(C)C1CCC(=NNC(=S)Nc2cccnc2)CC1 (stereo unspecified)	-0.51	i	6.8*	0.019	1	0.0069	0.013*	0.032	0.014*	?	0.013*
CCCOc1ccc(C(=O)NNC(=S)NC(=O)c2ccco2)cc1	3.3	·	97*	·	·	0.007	0.0048	0.084*	0.086*	?	0.084*
CCOc1ncccc1C(=O)N1CCCSC1=Nc1ccc(C(C)=O)cc1	0.13	i	-0.42	-0.89	-2	·	·	·	·	·	·
